From ChEMBL document CHEMBL1123080, “Synthesis and antiviral activity of the carbocyclic analogues of (E)-5-(2-halovinyl)-2'-deoxyuridines and (E)-5-(2-halovinyl)-2'-deoxycytidines” (1985)
≈ marks a conversion by molar mass, not a printed value.

Tested on: Vaccinia virus
Assay: Minimum inhibitory concentration (MIC) required to reduce vaccinia virus induced cytopathogenicity in primary rabbit kidney cell cultures
Type: functional
Settings: Orthopoxvirus vaccinia
How it was run: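 Primary rabbit kidney cell cultures were infected with virus and treated with compound. The MIC is the concentration that reduces virus-induced cytopathogenicity by 50%. Cytotoxicity was scored as microscopically visible alteration of normal cell morphology, with 400 μg/mL the highest concentration tested.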

| SMILES | MIC50 [µg/mL] |
| --- | --- |
| Nc1nc(=O)n(C2CC(O)C(CO)C2)cc1/C=C/Br (configuration not stated) | > 200 |
| O=c1[nH]c(=O)n([C@H]2C[C@H](O)[C@@H](CO)O2)cc1/C=C/I | 7 (≈ 18.4 µM) |
| O=c1[nH]c(=O)n([C@H]2C[C@H](O)[C@@H](CO)O2)cc1I [IDOXURIDINE] | 0.2 (≈ 0.565 µM) |
| NC1NC(=O)N([C@H]2C[C@H](O)[C@@H](CO)O2)C=C1/C=C/Br (some centres not stated) | 200 (≈ 598 µM) |
| O=c1[nH]c(=O)n([C@@H]2C[C@H](CO)[C@@H](O)C2)cc1I | 20 (≈ 56.8 µM) |
| O=c1[nH]c(=O)n([C@H]2C[C@@H](CO)[C@H](O)C2)cc1/C=C/Br | 300 (≈ 906 µM) |
| O=c1[nH]c(=O)n(C2CC(O)C(CO)C2)cc1/C=C/I (configuration not stated) | 300 (≈ 793 µM) |
